Laboratory results: ChEMBL document CHEMBL5724801, “EUbOPEN Chemogenomics Library - Multiplex” (2024)
Where “and” joins values, the source holds several entries; their conditions need not be identical. Equal entries are not always repeated.

Tested on: HEK-293T
Assay: Multiplex assay against HEK293T
Format: toxicity, cell-based
Conditions: human
Summary of the method: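 Hoechst33342, BioTracker Green Microtubule Cytoskeleton Dye, MitoTracker Red and Annexin V Alexa Fluor 680 were added to live cells at seeding, and imaging on a CQ1 microscope at 37°C and 5% CO2 followed compound addition. Gating by CellPathfinder machine learning separated cells into Hoechst high-intensity objects or normal cells, then normal cells into healthy, pyknosed or fragmented nuclei, then pyknosed cells into mitotic or apoptotic. Per cents of healthy-nucleus cells are reported for the tubulin, mitochondrial-mass and membrane-permeability phenotypes.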

[1] = 12 h, 1 µM, compound concentration 1 uM
[2] = 12 h, 10 µM, compound concentration 10 uM
[3] = 24 h, 1 µM, compound concentration 1 uM
[4] = 24 h, 10 µM, compound concentration 10 uM
[5] = 48 h, 1 µM, compound concentration 1 uM
[6] = 48 h, 10 µM, compound concentration 10 uM

In the case of COc1cc2nc(N3CCN(C(=O)c4ccco4)CC3)nc(N)c2cc1OC.Cl [PRAZOSIN HYDROCHLORIDE], the “Population Apoptotic (%)” value [1] is reported as 32% and 56%, the “Population Fragmented Nuclei (%)” value [1] is reported as 10% and 6% and the “Population Healthy Nuclei (%)” value [1] is reported as 77%. The “Population Hoechst High Intensity Objects (%)” value [1] was 6%, the “Population Membrane Permeable-Phenotype (%)” value [1] was 0% and the “Population Mitochondria Different-Phenotype (%)” value [1] was 35% and 66%. For the same molecule, the “Population Mitotic Cells (%)” value [1] was 67% and 43%, the “Population Normal (%)” value [1] was 93% and the “Population Pyknosed Nuclei (%)” value [1] was 11% and 16%. The “Population Tubulin-Different-Phenotype (%)” value [1] was 23% and 22%, the “Total Cell Count” value [1] was 448 and 290 and the “Population Apoptotic (%)” value [2] was 38% and 55%. The “Population Fragmented Nuclei (%)” value [2] was 9% and 5%, the “Population Healthy Nuclei (%)” value [2] was 75% and 77% and the “Population Hoechst High Intensity Objects (%)” value [2] was 10% and 9%. The “Population Membrane Permeable-Phenotype (%)” value [2] was 0%, the “Population Mitochondria Different-Phenotype (%)” value [2] was 62% and 61% and the “Population Mitotic Cells (%)” value [2] was 61% and 44%. The “Population Normal (%)” value [2] was 89% and 90%, the “Population Pyknosed Nuclei (%)” value [2] was 14% and 16% and the “Population Tubulin-Different-Phenotype (%)” value [2] was 45% and 25%. The “Total Cell Count” value [2] was 348 and 404, the “Population Apoptotic (%)” value [3] was 38% and 51% and the “Population Fragmented Nuclei (%)” value [3] was 9%. For the same molecule, the “Population Healthy Nuclei (%)” value [3] was 82% and 80%, the “Population Hoechst High Intensity Objects (%)” value [3] was 3% and 5% and the “Population Membrane Permeable-Phenotype (%)” value [3] was 0%. For the same molecule, the “Population Mitochondria Different-Phenotype (%)” value [3] was 25% and 45%, the “Population Mitotic Cells (%)” value [3] was 61% and 48% and the “Population Normal (%)” value [3] was 96% and 94%. The “Population Pyknosed Nuclei (%)” value [3] was 7% and 10%, the “Population Tubulin-Different-Phenotype (%)” value [3] was 10% and 16% and the “Total Cell Count” value [3] was 660 and 364. The “Population Apoptotic (%)” value [4] was 50% and 54%, the “Population Fragmented Nuclei (%)” value [4] was 12% and 11% and the “Population Healthy Nuclei (%)” value [4] was 77% and 78%. The “Population Hoechst High Intensity Objects (%)” value [4] was 5%, the “Population Membrane Permeable-Phenotype (%)” value [4] was 0% and 1% and the “Population Mitochondria Different-Phenotype (%)” value [4] was 40% and 42%. For the same molecule, the “Population Mitotic Cells (%)” value [4] was 50% and 45%, the “Population Normal (%)” value [4] was 94% and the “Population Pyknosed Nuclei (%)” value [4] was 9% and 10%. For the same molecule, the “Population Tubulin-Different-Phenotype (%)” value [4] was 32% and 20%, the “Total Cell Count” value [4] was 463 and 534 and the “Population Apoptotic (%)” value [5] was 36% and 38%. For the same molecule, the “Population Fragmented Nuclei (%)” value [5] was 17% and 16%, the “Population Healthy Nuclei (%)” value [5] was 76% and the “Population Hoechst High Intensity Objects (%)” value [5] was 1% and 2%. The “Population Membrane Permeable-Phenotype (%)” value [5] was 1% and 0%, the “Population Mitochondria Different-Phenotype (%)” value [5] was 16% and 23% and the “Population Mitotic Cells (%)” value [5] was 63% and 61%. The “Population Normal (%)” value [5] was 98% and 97%, the “Population Pyknosed Nuclei (%)” value [5] was 5% and 6% and the “Population Tubulin-Different-Phenotype (%)” value [5] was 8% and 9%. The “Total Cell Count” value [5] was 1114 and 636, the “Population Apoptotic (%)” value [6] was 33% and 23% and the “Population Fragmented Nuclei (%)” value [6] was 17% and 14%. For the same molecule, the “Population Healthy Nuclei (%)” value [6] was 75% and 78%, the “Population Hoechst High Intensity Objects (%)” value [6] was 4% and the “Population Membrane Permeable-Phenotype (%)” value [6] was 2% and 1%. The “Population Mitochondria Different-Phenotype (%)” value [6] was 32% and 21%, the “Population Mitotic Cells (%)” value [6] was 66% and 76% and the “Population Normal (%)” value [6] was 95%. For the same molecule, the “Population Pyknosed Nuclei (%)” value [6] was 7%, the “Population Tubulin-Different-Phenotype (%)” value [6] was 17% and 11% and the “Total Cell Count” value [6] was 693 and 778.
